ChEMBL document CHEMBL1137637, “Quinuclidine derivatives as potential antiparasitics” (Antimicrob Agents Chemother, 2007)
In brackets after ≈: the same amount, converted by molar mass.

What was measured:
Leishmania amazonensis [1] = assay: Inhibition of sterol biosynthesis in Leishmania mexicana amazonensis promastigotes assessed as reduction in endogenous cholesta-5,7,24-trien-3beta-ol level at 10 uM after 96 hrs by gas-liquid chromatography; format: functional; parameters: scale not given: the % may be the effect or the level left
In short: (§1)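 L. mexicana promastigotes exposed to compound for 96 h. Total lipids extracted and neutral sterols separated from polar lipids by silicic acid column chromatography. Sterols analysed by TLC and by quantitative capillary gas-liquid chromatography with mass spectrometry. Composition expressed as mass % of free sterols, compared with untreated control.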

Leishmania amazonensis [2] = assay: Inhibition of sterol biosynthesis in Leishmania mexicana amazonensis promastigotes assessed as reduction in endogenous episterol level at 10 uM after 96 hrs by gas-liquid chromatography; format: functional; parameters: scale not given: the % may be the effect or the level left; in short: as §1
Plasmodium falciparum = assay: Antiplasmodial activity after 48 hrs against chloroquine and pyrimethamine-resistant Plasmodium falciparum K1 in human erythrocytes by [3H]hypoxanthine uptake; format: functional, organism-based
In short: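 P. falciparum K1 in human red cells in RPMI 1640 with 5% Albumax, exposed to serial drug dilutions. Incubated 48 h at 37°C under reduced oxygen, then 0.5 μCi [³H]hypoxanthine per well for 24 h more. Cells harvested onto glass-fibre filters and counted by scintillation. Result expressed as % of untreated control, with IC50 from sigmoidal curve. Duplicate, plus an independent repeat for actives.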

Trypanosoma cruzi = assay: Antitrypanosomal activity against trypomastigotes of Trypanosoma cruzi Tulahuen C2C4 containing lacZ gene in rat L6 cells after 4 days by chlorophenol red-beta-D-galactopyranoside/Nonidet assay; format: functional, organism-based; settings: Tulahuen C2C4, L6, 96 h
In short: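 L-6 rat myoblasts seeded at 2,000 cells/well in RPMI 1640 with 10% FBS and 2 mM L-glutamine. After 24 h, 5,000 T. cruzi Tulahuen C2C4 lacZ trypomastigotes added with serial drug dilution. Incubated at 37°C in 5% CO2 for 4 days. CPRG/Nonidet substrate added and colour read at 540 nm after 2–4 h. IC50 from sigmoidal curve. Duplicate determinations.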

Leishmania amazonensis [3] = assay: Antileishmanial activity against Leishmania mexicana amazonensis promastigotes by trypan blue exclusion method; format: functional, organism-based
In short: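 L. mexicana amazonensis promastigotes cultured in liver infusion-tryptose medium with lactalbumin and 10% FCS at 26°C, unagitated. Cultures started at 2 × 10⁶ cells/ml and drug added at 0.5–1 × 10⁷ cells/ml. Density counted by electronic particle counter and hemocytometer. Viability by trypan blue exclusion. Triplicate growth experiments.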

[4] = test system: Trypanosoma brucei rhodesiense; assay: Trypanocidal activity against Trypanosoma brucei rhodesiense STIB 900 bloodstream form after 72 hrs by resazurin assay; format: functional, organism-based; settings: STIB 900, 72 h
In short: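 T. b. rhodesiense STIB 900 bloodstream forms in MEM with 2-mercaptoethanol and 15% heat-inactivated horse serum, with serial drug dilutions. Incubated 72 h at 37°C in 5% CO2. Resazurin added for 2–4 h more, fluorescence read at ex 536/em 588 nm. IC50 from sigmoidal curve. Duplicate, with an independent repeat for actives.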

[5] = target: T1, Farnesyltransferase, putative (Leishmania major, UniProt Q4Q5W4); assay: Inhibition of Leishmania major recombinant squalene synthase expressed in Escherichia coli by liquid scintillation counter
T1 sequence (Q4Q5W4 whole entry): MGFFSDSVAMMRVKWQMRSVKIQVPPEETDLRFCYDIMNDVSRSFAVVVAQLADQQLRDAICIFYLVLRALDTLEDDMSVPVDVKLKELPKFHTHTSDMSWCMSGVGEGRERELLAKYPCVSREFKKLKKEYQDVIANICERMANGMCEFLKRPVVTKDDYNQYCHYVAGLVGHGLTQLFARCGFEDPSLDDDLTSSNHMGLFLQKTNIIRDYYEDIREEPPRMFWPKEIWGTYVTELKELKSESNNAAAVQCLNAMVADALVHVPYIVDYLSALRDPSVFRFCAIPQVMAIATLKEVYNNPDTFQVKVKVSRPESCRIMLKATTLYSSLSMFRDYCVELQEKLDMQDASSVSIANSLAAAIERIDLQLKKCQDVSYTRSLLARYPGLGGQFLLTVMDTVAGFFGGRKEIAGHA
In short: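 Soluble E. coli extract expressing L. major SQS truncated by 16 N-terminal and 40 C-terminal residues. Buffer: 50 mM phosphate pH 7.4, 20 mM MgCl2, 5 mM CHAPS, 1% Tween 80, 10 mM DTT, BSA, 0.25 mM NADPH, and a glucose-6-phosphate/G6PDH regenerating system. Substrate 0.5 μM radiolabelled farnesyl pyrophosphate. Squalene band counted by scintillation. IC50 from hyperbolic plot of five concentrations in duplicate, usually run twice.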

Leishmania amazonensis [6] = assay: Inhibition of sterol biosynthesis in Leishmania mexicana amazonensis promastigotes assessed as reduction in endogenous 5-dehydro episterol level at 10 uM after 96 hrs by gas-liquid chromatography; format: functional; parameters: scale not given: the % may be the effect or the level left; in short: as §1
L6 = assay: Cytotoxicity against rat L6 cells after 72 hrs by resazurin assay; format: cell-based; settings: L6, 72 h
In short: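 L-6 cells seeded at 4 × 10⁴ cells/ml in RPMI 1640 with 10% FBS and 2 mM L-glutamine. After 24 h, medium replaced with serial drug dilution and incubated for 72 h at 37°C in 5% CO2. Resazurin added for 2–4 h, fluorescence read at ex 536/em 588 nm. IC50 from sigmoidal curve. Duplicate, with an independent repeat for actives.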

Leishmania amazonensis [7] = assay: Inhibition of sterol biosynthesis in Leishmania mexicana amazonensis promastigotes assessed as reduction in exogenous cholesterol level at 10 uM after 96 hrs by gas-liquid chromatography; format: functional; parameters: scale not given: the % may be the effect or the level left; in short: as §1
Leishmania donovani = assay: Antileishmanial activity against Leishmania donovani MHOM/ET/67/L82 axenic amastigotes after 72 hrs by resazurin assay; format: functional, organism-based; settings: MHOM/ET/67/L82, 72 h
In short: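 L. donovani MHOM/ET/67/L82 amastigotes grown axenically at 37°C in synthetic minimal medium at pH 5.4 with 10% heat-inactivated FBS under 5% CO2. 1 × 10⁵ amastigotes per well with seven threefold dilutions, 30 to 0.041 μg/ml. After 72 h, resazurin added for 2–4 h more. Fluorescence read at ex 536/em 588 nm. IC50 taken from sigmoidal curve. Run in duplicate, with an independent repeat for actives.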

| Compound | Activity (Leishmania amazonensis [1]) | Activity (Leishmania amazonensis [2]) | IC50 (Plasmodium falciparum) | IC50 (Trypanosoma cruzi) | MIC (Leishmania amazonensis [3]) | IC50 [4] | IC50 [5] | Activity (Leishmania amazonensis [6]) | IC50 (L6) | Activity (Leishmania amazonensis [7]) | IC50 (Leishmania donovani) |
| --- | --- | --- | --- | --- | --- | --- | --- | --- | --- | --- | --- |
| OC[C@@H]1CC2CCN1C[C@@H]2C#Cc1ccc2ccccc2c1 (stereo not given in full) | 6.6% | 9.6% | 2.1 µM | 4.7 µM | > 10 µM | 1.1 µM | > 1 µM | 68.4% | 40.1 µM | 15.4% | 22.6 µM |
| COc1ccc(C#CC2(O)CN3CCC2CC3)cc1 (stereo not given) | – | 13.4% | 8.2 µM | 67.2 µM | > 10 µM | 18.4 µM | > 1 µM | 66.8% | > 350 µM | 19.8% | 7 µM |
| COCCCOc1ccc(C#C[C@@]2(O)CN3CCC2CC3)c(Cc2ccccc2)n1 | – | – | – | – | – | – | 0.033 µM | – | – | – | – |
| OC1(C#Cc2ccc(Cl)nc2)CN2CCC1CC2 (stereo not given) | – | 8.2% | 9.3 µM | > 114 µM | > 10 µM | 53.3 µM | > 1 µM | 71.7% | > 342 µM | 20.1% | 16.3 µM |
| O=C(O)c1cc(C#CC2(O)CN3CCC2CC3)ccc1O (stereo not given) | – | 5.6% | – | – | > 10 µM | – | > 1 µM | 74% | – | 20.4% | – |
| OC[C@H]1CC2CCN1C[C@@H]2C#Cc1cnc2ccccc2c1 (stereo not given in full) | – | 11.6% | 2.7 µM | 33.8 µM | > 10 µM | 10.9 µM | > 1 µM | 69.7% | 38.9 µM | 18.7% | 40.3 µM |
| Oc1ccc(C#CC2(O)CN3CCC2CC3)cc1 (stereo not given) | – | 15.7% | 18.7 µM | 90.4 µM | > 10 µM | 53 µM | > 1 µM | 64.2% | > 370 µM | 20.1% | 20 µM |
| OC1(C#Cc2cccnc2)CN2CCC1CC2 (stereo not given) | – | 11.2% | 18.9 µM | > 131 µM | > 10 µM | 173 µM | > 1 µM | 75.9% | > 394 µM | 12.9% | 9.2 µM |
| C1=C(c2cc3ccccc3o2)C2CCN1CC2 | – | 27.8% | 6.2 µM | 61.3 µM | > 10 µM | 17.1 µM | > 1 µM | 60% | 177 µM | 12.2% | 82 µM |
| O=C(O)c1ccc(C#CC2(O)CN3CCC2CC3)cc1 (stereo not given) | – | 7.2% | > 18.4 µM | 90.2 µM | > 10 µM | 146 µM | > 100 µM | 70.9% | > 332 µM | 21.9% | > 111 µM |
| C1=C(c2cnc3ccccc3c2)C2CCN1CC2 | – | 7.3% | 15 µM | 51.1 µM | > 10 µM | 22.4 µM | > 1 µM | 74.5% | 276 µM | 18.2% | 72.4 µM |
| Nc1ccc(C#CC2(O)CN3CCC2CC3)cn1 (stereo not given) | – | 11.6% | > 21 µM | 97 µM | > 10 µM | 5.7 µM | > 1 µM | 75.2% | > 370 µM | 13.2% | 10.8 µM |
| CC(=O)c1ccc(C#CC2(O)CN3CCC2CC3)s1 (stereo not given) | – | 9.9% | 10.2 µM | 72.6 µM | > 10 µM | 30.3 µM | > 1 µM | 67.8% | 194 µM | 22.3% | 18.9 µM |
| CO[C@H]1CN(c2ccc(C#C[C@@]3(O)CN4CCC3CC4)c(Cc3ccccc3)n2)C[C@H]1O | – | – | – | – | – | – | 0.013 µM | – | – | – | – |
| OC[C@H]1CC2CCN1C[C@@H]2C#Cc1ccc2ccccc2c1 (stereo not given in full) | – | 11.2% | 3 µM | 5.3 µM | > 10 µM | 1.4 µM | > 1 µM | 65.7% | 50.4 µM | 23.1% | 12 µM |
| COC(=O)c1ccc(N)c(C#CC2(O)CN3CCC2CC3)c1 (stereo not given) | – | 6.4% | 10.9 µM | 44.9 µM | > 10 µM | 30.8 µM | > 1 µM | 74.3% | > 300 µM | 19.3% | 17.2 µM |
| OC1(C#Cc2cnccn2)CN2CCC1CC2 (stereo not given) | – | 14.2% | – | – | 3 µM (≈ 0.688 µg/mL) | – | > 1 µM | 52% | – | 33.8% | – |
| CCCCCCCCCCCCCCCCOP(=O)([O-])OCC[N+](C)(C)C [MILTEFOSINE] | – | – | – | – | – | – | – | – | – | – | 0.338 µM |
| CCOC(=O)c1ccc(C#C[C@H]2CN3CCC2C[C@@H]3CO)cc1 (stereo not given in full) | 9.5% | 11.4% | 1.1 µM | 18.8 µM | > 10 µM | 3.8 µM | > 1 µM | 55.5% | 55.2 µM | 23.6% | > 96 µM |
| OC1(C#Cc2ccc3cc[nH]c3c2)CN2CCC1CC2 (stereo not given) | – | 17.5% | 7.1 µM | 26.2 µM | > 10 µM | 19.9 µM | > 1 µM | 62.6% | > 338 µM | 19.9% | 11.4 µM |
| CCOc1ccc(C#CC2(O)CN3CCC2CC3)cc1 (stereo not given) | – | 24.6% | 5.9 µM | 21.2 µM | > 10 µM | 5.4 µM | – | 45.4% | > 332 µM | 30% | 10.5 µM |
| Cc1ccc(N)cc1C#CC1(O)CN2CCC1CC2 (stereo not given) | – | 6.5% | 11.7 µM | > 117 µM | > 10 µM | 62.4 µM | > 1 µM | 72.8% | > 351 µM | 20.7% | 28.5 µM |
| COc1cc([C@@H]2c3cc4c(cc3[C@H](O)[C@H]3COC(=O)[C@H]23)OCO4)cc(OC)c1OC [PODOFILOX] | – | – | – | – | – | – | – | – | 0.014 µM | – | – |
